Measurements taken from ChEMBL document CHEMBL5357066, “Development of Novel Membrane Disrupting Lipoguanidine Compounds Sensitizing Gram-Negative Bacteria to Antibiotics” (ACS Med Chem Lett, 2024).
Active and inactive are the calls of the source.

Columns and labels:
[1] = tested on: Klebsiella pneumoniae; test: Potentiation of doxycycline induced antibacterial activity against Klebsiella pneumoniae NCTC 13368; assay type: functional, organism-based
[2] = tested on: Cell membrane; test: Induction of outer membrane permeabilization in Klebsiella pneumoniae NCTC 13368 assessed as increase fluorescence intensity by measuring NPN uptake factor measured immediately for 2 hrs by fluorescence based analysis; assay type: subcellular
In short: (§1)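 NPN outer-membrane uptake. Overnight TSB cultures (37 °C, 200 rpm) were subcultured 1:20 for 2 h to mid-log, washed, and resuspended in 5 mM HEPES with 5 mM glucose, pH 7.2. Cells were mixed with assay buffer containing 10 µM NPN, then with compound, polymyxin B (positive control) or buffer. Fluorescence (ex 350, em 420 nm) was monitored immediately for 2 h.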

[3] = Toxicity in Galleria mellonella larvae assessed as reduction in animal survival at 10 to 50 mg/kg measured for 120 hrs; assay type: organism-based; conditions: in vivo, dose 10-50 mg/kg
In short: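 Wax moth larvae, assumed 300 mg mean weight with 50 µL haemolymph, 10 per group. Each was injected via the front proleg with 10 µL of compound at 50, 20 or 10 mg/kg, or PBS only. Larvae were held at 37 °C for 5 days and scored live/dead every 24 h; dead meant no response to physical stimuli.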

[4] = tested on: Acinetobacter baumannii; test: Synergistic antibacterial activity against Acinetobacter baumannii AYE assessed as reduction in rifampicin MIC at 32 microg/ml incubated for overnight by microbroth dilution checkerboard assay; assay type: functional, organism-based; conditions: dose 32.0 µg/ml
In short: (§2)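 Checkerboard microdilution under MIC conditions (TSB, overnight, 37 °C). Two-fold series of each agent were combined on one plate before bacteria were added, and single-agent MICs were measured on the same plate. FIC = sum of combination MIC/alone MIC for each agent, taken from the most synergistic well. Three independent repeats, mean ± SD. ≤0.5 was taken as strong synergy and 0.5–<1 as weak.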

[5] = tested on: Escherichia coli; test: Synergistic antibacterial activity against Escherichia coli NCTC 12923 assessed as reduction in rifampicin MIC at 32 microg/ml incubated for overnight by microbroth dilution checkerboard assay; assay type: functional, organism-based; conditions: dose 32.0 µg/ml; in short: as §2
[6] = tested on: Cell membrane; test: Induction of outer membrane permeabilization in Pseudomonas aeruginosa NCTC 13437 assessed as increase fluorescence intensity by measuring NPN uptake factor measured immediately for 2 hrs by fluorescence based analysis; assay type: subcellular; in short: as §1
[7] = tested on: Acinetobacter baumannii; test: Synergistic antibacterial activity against Acinetobacter baumannii ATCC 17978 assessed as reduction in rifampicin MIC at 32 microg/ml incubated for overnight by microbroth dilution checkerboard assay; assay type: functional, organism-based; conditions: dose 32.0 µg/ml; in short: as §2
[8] = tested on: Pseudomonas aeruginosa; test: Potentiation of doxycycline induced antibacterial activity against Pseudomonas aeruginosa PAO1; assay type: functional, organism-based
[9] = tested on: Cell membrane; test: Induction of outer membrane permeabilization in Acinetobacter baumannii ATCC 17978 assessed as increase fluorescence intensity by measuring NPN uptake factor measured immediately for 2 hrs by fluorescence based analysis; assay type: subcellular; in short: as §1
[10] = tested on: Klebsiella pneumoniae; test: Synergistic antibacterial activity against Klebsiella pneumoniae NCTC 13368 assessed as fractional inhibitory concentration index incubated for overnight in presence of rifampicin by microbroth dilution checker board assay; assay type: functional; in short: as §2
[11] = tested on: Pseudomonas aeruginosa; test: Synergistic antibacterial activity against Pseudomonas aeruginosa NCTC 13437 assessed as fractional inhibitory concentration index incubated for overnight in presence of rifampicin by microbroth dilution checker board assay; assay type: functional
In short: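 Checkerboard microdilution in Tryptic Soy Broth, run like the MIC assay. Overnight TSB cultures were back-diluted to OD 0.01 and added 1:1 to the combined two-fold series of both agents, then incubated overnight at 37 °C. Growth/no-growth was called at <0.1 OD600. MICs alone were read on the same plates. FIC index came from the most synergistic well; three independent repeats, mean ± SD.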

[12] = tested on: Klebsiella pneumoniae; test: Synergistic antibacterial activity against Klebsiella pneumoniae NCTC 13368 assessed as reduction in rifampicin MIC at 8 to 64 microg/ml incubated for overnight by microbroth dilution checkerboard assay; assay type: functional, organism-based; conditions: dose 8-64 µg/ml; in short: as §2
[13] = tested on: Klebsiella pneumoniae; test: Synergistic antibacterial activity against Klebsiella pneumoniae M6 assessed as reduction in rifampicin MIC at 8 to 32 microg/ml incubated for overnight by microbroth dilution checkerboard assay; assay type: functional, organism-based; conditions: dose 8-32 µg/ml
In short: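 Broth microdilution in Tryptic Soy Broth, with rifampicin in a 2-fold dilution series combined with the second agent. Bacteria were grown overnight in TSB, back-diluted, then incubated with the compounds overnight at 37 °C. MIC was taken as the lowest concentration with no visible growth (<0.1 OD600).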

[14] = tested on: Cell membrane; test: Induction of outer membrane permeabilization in Acinetobacter baumannii AYE assessed as increase fluorescence intensity by measuring NPN uptake factor measured immediately for 2 hrs by fluorescence based analysis; assay type: subcellular; in short: as §1
[15] = tested on: Cell membrane; test: Induction of outer membrane permeabilization in Pseudomonas aeruginosa PAO1 assessed as increase fluorescence intensity by measuring NPN uptake factor measured immediately for 2 hrs by fluorescence based analysis; assay type: subcellular; in short: as §1
[16] = tested on: Cell membrane; test: Induction of outer membrane permeabilization in Escherichia coli NCTC 12923 assessed as increase fluorescence intensity by measuring NPN uptake factor measured immediately for 2 hrs by fluorescence based analysis; assay type: subcellular; in short: as §1
[17] = tested on: Klebsiella pneumoniae; test: Potentiation of doxycycline induced antibacterial activity against Klebsiella pneumoniae M6; assay type: functional, organism-based
[18] = tested on: Escherichia coli; test: Potentiation of doxycycline induced antibacterial activity against Escherichia coli NCTC 12923; assay type: functional, organism-based

CCCCCCCCCCNC(=N)NCCCCN
0.15: fractional inhibitory concentration index (FICI) [11]
active: Activity [1] | Activity [4] | Activity [5] | Activity [7] | Activity [8] | Activity [12] | Activity [13] | Activity [17] | Activity [18]
Non-Toxic: Activity [3]
0.1: fractional inhibitory concentration index (FICI) [10]
> 1: Activity [2] | Activity [6] | Activity [9] | Activity [14] | Activity [15] | Activity [16]
